# ChEMBL document CHEMBL3271955, “Design, synthesis, and correlation analysis of 7-substituted 4-hydroxyquinoline-3-carboxylic acids as inhibitors of cellular respiration” (J Med Chem, 1977)
# Experiments:
# [1] = test system: Ehrlich; assay: Inhibition of respiration in mouse Ehrlich ascites cells after 30 mins incubation at 37 degC by whole cell model; assay type: functional, cell-based; conditions: 0.5 h, read-out: I50
# Method in brief: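 Ehrlich ascites cells passaged weekly in Swiss white mice; fluid from 7-10 day tumors, saline-washed, held on ice at ~0.30 g/mL. Cells incubated in glucose-free phosphate Ringer with DMSO vehicle or DMSO plus inhibitor, 30 min at 37 °C. O2 uptake read by oxygen electrode. At least four concentrations in triplicate; I50 by least squares of % inhibition vs concentration.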
# [2] = molecular target: T1, Malate dehydrogenase, mitochondrial (Homo sapiens, UniProt P40926); assay: Inhibition of malate dehydrogenase (unknown origin) by spectrophotometry; conditions: read-out: I50
# T1 sequence (P40926 whole entry): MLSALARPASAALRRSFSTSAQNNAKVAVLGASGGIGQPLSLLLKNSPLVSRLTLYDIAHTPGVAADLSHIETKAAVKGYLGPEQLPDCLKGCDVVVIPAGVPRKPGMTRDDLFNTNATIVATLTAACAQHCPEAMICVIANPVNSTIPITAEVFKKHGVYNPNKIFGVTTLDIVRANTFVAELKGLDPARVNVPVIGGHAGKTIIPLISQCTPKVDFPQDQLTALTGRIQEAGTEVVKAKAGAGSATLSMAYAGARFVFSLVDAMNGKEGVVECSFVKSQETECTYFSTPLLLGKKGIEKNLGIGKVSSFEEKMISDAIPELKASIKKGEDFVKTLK
# Method in brief: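 Malate dehydrogenase of unstated source diluted in pH 7.4 Tris to give 0.01-0.02 OD/min at 340 nm. Cuvette holds L-malate (2 mM stock), NAD+ (0.80 mM stock) and 0.05 M Tris pH 8.4, with inhibitor in Me2SO, at 25 °C. Reaction started with enzyme; NADH formation read at 340 nm. Four inhibitor levels in triplicate; I50 from least-squares dose-response line.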
# [3] = Lipophilicity, log P of the compound; assay type: physicochemical; conditions: octanol/water
smiles,measurement,setting,value
O=C(O)c1cnc2cc(S(=O)(=O)O)ccc2c1O,IC50,[1],1300 µM
same,IC50,[2],2140 µM
O=C(O)c1cnc2cc(O)ccc2c1O,IC50,[1],910 µM
same,IC50,[2],490 µM
CN(C)c1ccc2c(O)c(C(=O)O)cnc2c1,IC50,[1],470 µM
same,IC50,[2],480 µM
O=C(O)c1ccc2c(O)c(C(=O)O)cnc2c1,IC50,[1],5770 µM
same,IC50,[2],1070 µM
O=C(O)c1cnc2cc([N+](=O)[O-])ccc2c1O,IC50,[1],580 µM
same,IC50,[2],1890 µM
NS(=O)(=O)c1ccc2c(O)c(C(=O)O)cnc2c1,IC50,[1],3400 µM
same,IC50,[2],950 µM
CC(=O)c1ccc2c(O)c(C(=O)O)cnc2c1,IC50,[1],790 µM
same,IC50,[2],910 µM
O=C(O)c1cnc2cc(OCc3ccc(Cl)c(Cl)c3)ccc2c1O,IC50,[1],15 µM
same,IC50,[2],5 µM
O=C(O)c1cnc2cc(OCc3ccccc3)ccc2c1O,IC50,[1],38 µM
same,IC50,[2],32 µM
O=C(O)c1cnc2ccccc2c1O,IC50,[1],1060 µM
same,logP,[3],0.23
NC(=O)c1ccc2c(O)c(C(=O)O)cnc2c1,IC50,[1],5820 µM
same,IC50,[2],740 µM
CS(=O)(=O)c1ccc2c(O)c(C(=O)O)cnc2c1,IC50,[1],1790 µM
same,IC50,[2],660 µM
O=C(O)c1cnc2cc(Cl)ccc2c1O,IC50,[1],140 µM
same,IC50,[2],3620 µM
O=C(O)c1cnc2cc(F)ccc2c1O,IC50,[1],500 µM
same,IC50,[2],10600 µM
COc1ccc2c(O)c(C(=O)O)cnc2c1,IC50,[1],520 µM
